Results as given in paper PMC10245909 (bioRxiv, 2023).
Where a name gives a salt, the structure may show the parent alone.

Legend:
C. parvum [1] = test: Initial screen of gut metabolites on C. parvum growth in HCT-8 cells; type: cell-based, Cryptosporidium parvum; settings: 24 hpi, metabolite at 1 mM (0.1 mM for bile acids/salts)
Outline: (§1)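 Confluent HCT-8 cells (1.5 × 10^5/well, grown ~24 h) were infected with 5 × 10^5 bleached oocysts together with a single metabolite diluted in culture medium (1 mM or 0.1 mM) for 24 h. Parasite and host cell numbers are given as ratios to PBS control wells on the same plate. Each metabolite was run in triplicate across six separate experiments.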

C. parvum [2] = settings: dietary supplementation, malnourished neonatal mice; cited from earlier work
AhR = settings: cited from earlier work
C. parvum [3] = test: C. parvum growth assay in HCT-8 cells; type: cell-based, Cryptosporidium parvum; settings: for Cp infection, treatment started 4 hpi: 4 – 24 hpi; for Cp growth, treatment 0 – 4 hpi only: first four hours of infection only; for EC50: HCT-8, 24 h
C. parvum [4] = test: Air-liquid interface; type: cell-based, Cryptosporidium parvum; settings: for time after washout to significant recovery in Cp growth: treated 48 h at EC50 concentration; for EC50 / EC90: Cryptosporidium parvum; for EC50: read-out: EC50 for Cp in ALI cultures; for EC90: read-out: EC90 for Cp in ALI cultures
Outline: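 ALI transwells were coated with 10% Matrigel and seeded with irradiated mouse 3T3 fibroblasts (8 × 10^4/transwell). Top medium was removed after 7 days, and 5 × 10^4 oocysts were added on top 3 days later. After ~4 h the tops were washed twice with DPBS and day-0 wells scraped. Test compound at three levels or 1% DMSO went in the bottom medium for ~48 h, then transwells moved to normal medium. Parasite genome eq. by DNA extraction, normalized to DMSO at each time point; six replicates (3 technical × 2 experiments).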

C. parvum [5] = test: Metabolite treatment of C. parvum-infected GKO mice; type: in vivo, mouse
C. parvum [6] = test: Antibody and EdU labeling of C. parvum life cycle stages in HCT-8 cells; type: cell-based, Cryptosporidium parvum; settings: EC90 concentrations; for life cycle stage progression: first 24 hpi, EdU pulses
HCT-8 cells [7] = test: Host cell numbers in the initial metabolite screen; type: cell-based, human; settings: metabolite at 1 mM, 24 h
Outline: as §1

HCT-8 cells [8] = test: Seahorse metabolic assays; type: cell-based, human; settings: 18 h
C. parvum [9] = test: C. parvum growth assay in HCT-8 AhR KO cell lines; type: cell-based, Cryptosporidium parvum; settings: HCT-8 AhR KO cells, 24 h, indole 1 mM, 4HI 1 mM
Cp mitosome = test: Mitotracker CMXRos staining of C. parvum mitosome; type: cell-based, Cryptosporidium parvum; settings: 2 x EC90 indole 1.76 mM, 7CNI 1 mM, CCCP 10 μM; 2 h or 24 h
Outline: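 HCT-8 cells on coverslips were infected with 5 × 10^5 oocysts, washed twice with DPBS, and exposed in 1% DMSO medium either 22–24 hpi (2 h) or continuously to 24 hpi. MitoTracker Red CMXRos (50 nM final) was added 45 min before fixation at 24 hpi. Staining used 1E12 with Alexa Fluor 488 secondary plus Hoechst. Four replicates (2 technical × 2 experiments).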

C. parvum [10] = settings: neonatal mice, only when gut microflora present; cited from earlier work
HCT-8 cells [11] = test: Host nuclei in growth assay with mitochondrial inhibitors; type: cell-based, human; settings: for host cell toxicity at Cp-inhibitory levels: HCT-8, 24 h, at EC50 levels
Outline: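 Confluent HCT-8 cells (1.5 × 10^5/well) were infected with 1 × 10^5 bleached oocysts and exposed ~24 h to test compounds, serially diluted 1:2 from 40 μM (final, 1% DMSO). Cells were fixed in 4% formaldehyde, permeabilized/blocked in 0.1% Triton-X/1% BSA, Hoechst-stained and counted, with values relative to the 1% DMSO control mean. Four replicates (2 technical × 2 experiments).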

[12] = tested on: AhR target genes AhRR and CYP1A1; settings: HCT-8 AhR KO 1 and KO 2, VAF347 500 nM, 24 h
[13] = Cryptosporidium parvum, HCT-8, read-out: EC90 for Cp, HCT-8 cells
[14] = Cryptosporidium parvum, read-out: Cp EC50
[15] = indole 0.5-2 mM, 7CNI 0.25-1 mM

Molecule: propionic
- effect on Cp growth (Cp numbers relative to PBS control) (C. parvum [1]): impair growth

Molecule: N=C(N)NCCC[C@H](N)C(=O)O [arginine]
- severity of C. parvum infection (C. parvum [2]): decrease severity of C. parvum infection

Molecule: Cc1cccc2[nH]ccc12 [4-methylindole]
- AhR signaling in vitro (AhR): activate AhR signaling

Molecule: Cc1ccc2cc[nH]c2c1 [6-methylindole]
- AhR signaling in vitro (AhR): activate AhR signaling

Molecule: N#Cc1cccc2cc[nH]c12 [7-cyanoindole]
- EC90 (C. parvum [3]; [13]): 500 µM
- Cp infection, treatment started 4 hpi (C. parvum [3]; EC90 concentrations): significantly inhibited Cp infection
- Cp growth, treatment 0 – 4 hpi only (C. parvum [3]; EC90 concentrations): neither indole nor 7CNI inhibited Cp growth
- time after washout to significant recovery in Cp growth (C. parvum [4]; ALI): 4 days
- EC50 (C. parvum [4]): 379 µM
- EC90 (C. parvum [4]): 688 µM
- survival rate (C. parvum [5]; 50 mg/kg BID 7 days): did not significantly increase survival rate
- mean Cp oocysts per mg feces by 9 dpi (C. parvum [5]; 50 mg/kg BID 7 days, after end of treatment): rebounded
- body weight vs vehicle- or indole-treated mice (C. parvum [5]; 50 mg/kg BID, 5 and 7 dpi): weighed significantly more
- life cycle stage progression (C. parvum [6]): delayed progression through sequential life cycle stages

Molecule: O=C(O)Cc1c[nH]c2ccc(O)cc12 [5-hydroxyindole-3-acetic acid]
- effect on Cp growth (Cp numbers relative to PBS control) (C. parvum [1]): no effect

Molecule: C[C@H](CCC(=O)O)[C@H]1CC[C@H]2[C@@H]3CC[C@@H]4C[C@H](O)CC[C@]4(C)[C@H]3C[C@H](O)[C@]12C [deoxycholic acid]
- host toxicity in screen (HCT-8 cells [7]): significant host toxicity

Molecule: c1ccc2[nH]ccc2c1 [indole]
- EC50 (C. parvum [3]; [14]): 411 µM
- EC90 (C. parvum [3]; [13]): 880 µM
- Cp infection, treatment started 4 hpi (C. parvum [3]; EC90 concentrations): significantly inhibited Cp infection
- Cp growth, treatment 0 – 4 hpi only (C. parvum [3]; EC90 concentrations): neither indole nor 7CNI inhibited Cp growth
- Cp infection after pre-treatment of host cells (C. parvum [3]; EC90 concentrations, host cells pre-treated 20 h before infection): did not affect subsequent Cp infection
- EC90 (C. parvum [3]; read-out: EC90 for Cp, HCT-8 cells): 877 µM
- Cp growth recovery after washout, 2 x EC90 (C. parvum [4]; ALI, treated 48 h at 2 x EC90 concentration): no recovery
- time after washout to significant recovery in Cp growth (C. parvum [4]; ALI): 2 days
- Cp growth recovery after washout, EC90 (C. parvum [4]; ALI, treated 48 h at EC90 concentration): Some growth recovery (though not significant)
- EC50 (C. parvum [4]): 577 µM
- EC90 (C. parvum [4]): 1890 µM
- median survival time (C. parvum [5]; 50 mg/kg BID 7 days, vehicle 11 dpi): 17 dpi
- Cp oocysts shed in feces (C. parvum [5]; 50 mg/kg oral gavage twice daily 7 days, by 5 dpi): no effect
- morphology of mature merozoites (1E12 labeling) (C. parvum [6]; 22 h): did not observe any obvious morphological defects
- time until which total number of Cp did not significantly differ from DMSO (C. parvum [6]; HCT-8, start of second round of merogony): ~ 16 hpi
- life cycle stage progression (C. parvum [6]): delayed progression through sequential life cycle stages
- basal and stressed respiratory rate in HCT-8 WT and AhR KO cells (HCT-8 cells [8]; indole 0.5, 1, 2 mM, stressed = after FCCP and oligomycin): significantly impaired in a dose-dependent manner
- basal and maximal levels of mitochondrial respiration (OCR) (HCT-8 cells [8]; indole 0.5, 1, 2 mM, 7CNI 0.25, 0.5, 1 mM, dose-dependent): significantly reduced
- ATP production rate by glycolysis (HCT-8 cells [8]; [15]): remained similar
- ATP production rate by the mitochondria (HCT-8 cells [8]; [15]): significant reduction
- spare respiratory capacity (HCT-8 cells [8]; [15]): diminished
- total ATP production rate (HCT-8 cells [8]; [15]): lower total ATP production rate
- Cp sensitivity in AhR KO cells (C. parvum [9]): remained sensitive
- Mitotracker staining of Cp mitosomes (Cp mitosome): significantly decreased Mitotracker staining

Molecule: poly(I:C)
- C. parvum load (C. parvum [10]): reduced C. parvum load

Molecule: CC[C@H]1/C=C/C=C/C[C@@H](C)[C@H](O)[C@@](C)(O)C(=O)[C@@H](C)[C@H](O)[C@@H](C)C(=O)[C@@H](C)[C@H](O)[C@@H](C)/C=C/C(=O)O[C@@H]2[C@H](C)[C@H](CC1)O[C@]1(CC[C@H](C)[C@H](C[C@@H](C)O)O1)[C@H]2C [oligomycin, reference compound]
- EC50 (C. parvum [3]; Cryptosporidium parvum, read-out: Cp EC50, OxPhos inhibitors): 20.6 µM
- host cell toxicity at Cp-inhibitory levels (HCT-8 cells [11]): not due to host cell toxicity

Molecule: FC(F)(F)c1ccc(Nc2nccc(-c3cccc(Cl)c3)n2)cc1 [VAF347]
- CYP1A1 gene expression in AhR KO lines [12]: lost the ability to upregulate CYP1A1 gene expression

Molecule: CCCCC[C@H](O)/C=C/[C@H]1[C@H](O)CC(=O)[C@@H]1C/C=C\CCCC(=O)O [prostaglandin E2]
- host toxicity in screen (HCT-8 cells [7]): significant host toxicity

Molecule: Oc1cccc2[nH]ccc12 [4-hydroxyindole]
- EC50 (C. parvum [3]; [14]): 1260 µM
- effect on Cp growth (Cp numbers relative to PBS control) (C. parvum [1]): significantly inhibited

Molecule: COc1cccc2cc[nH]c12 [7-methoxyindole]
- AhR signaling in vitro (AhR): activate AhR signaling

Molecule: C[C@H](CCC(=O)O)[C@H]1CC[C@H]2[C@@H]3CC[C@@H]4C[C@H](O)CC[C@]4(C)[C@H]3C[C@H](O)[C@]12C [deoxycholate, sodium deoxycholate]
- effect on Cp growth (Cp numbers relative to PBS control) (C. parvum [1]): significantly inhibited

Molecule: fumaric
- effect on Cp growth (Cp numbers relative to PBS control) (C. parvum [1]): impair growth

Molecule: N#CC(C#N)=NNc1cccc(Cl)c1 [CCCP, carbonyl cyanide m-chlorophenyl hydrazone]
- host toxicity at high concentration (HCT-8 cells [11]; HCT-8, 40 μM and 20 μM): observed host toxicity
- host cell toxicity at Cp-inhibitory levels (HCT-8 cells [11]): not due to host cell toxicity
- Mitotracker staining of Cp mitosomes (Cp mitosome): decreases Mitotracker staining

Molecule: C[C@H](CCC(=O)O)[C@H]1CC[C@H]2[C@@H]3CC[C@@H]4C[C@H](O)CC[C@]4(C)[C@H]3CC[C@]12C [lithocholic acid]
- host toxicity in screen (HCT-8 cells [7]): significant host toxicity
- effect on Cp growth (Cp numbers relative to PBS control) (C. parvum [1]): significantly inhibited

Molecule: Cc1ncc(CO)c(C=O)c1O [pyridoxal hydrochloride]
- EC50 (C. parvum [3]; [14]): 213 µM
- Fold selectivity (host EC50 divided by Cp EC50) (C. parvum [3]; HCT-8 cells): 44.6 fold
- effect on Cp growth (Cp numbers relative to PBS control) (C. parvum [1]): significantly inhibited
